Test results from ChEMBL document CHEMBL1152677, “Combretastatin-like chalcones as inhibitors of microtubule polymerisation. Part 2: Structure-based discovery of alpha-aryl chalcones” (Bioorg Med Chem, 2009).
Blank lines part the entries; values can stand above or below the compound they belong to.

What was measured:
[1] = Inhibition of tubulin assembly by spectrophotometry
Method in brief: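 Tubulin (10–15 μM stock) in 0.1 M Mes, 1 mM EGTA, 0.5 mM MgCl2, pH 6.6, with GTP, compound in DMSO, assembled on cold at 0 °C then moved to 37 °C. Absorbance at 350 nm followed for 30 min against drug/GTP buffer blanks; change in optical density relative to untreated control gives IC50 for assembly inhibition.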

[2] = tested on: L1210; experiment: Antiproliferative activity against mouse L1210 cells after 5 days by MTT assay; format: functional, cell-based; conditions: L1210, 120 h
Method in brief: (§1)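 Cells at about 2000 cells/mL (set by doubling time) in RPMI with 10% v/v FCS; compound from DMSO stock, seven twofold serial dilutions plus drug-free control, triplicate wells, 37 °C 5% CO2 for 5 days. MTT (3 mg/mL in PBS) added for 3 h, formazan dissolved in DMSO, OD read at 540 and 690 nm; IC50 derived graphically as percentage of control growth.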

[3] = tested on: A2780; experiment: Antiproliferative activity against human A2780 cells after 5 days by MTT assay; format: functional, cell-based; conditions: A2780, 120 h; method in brief: as §1
[4] = tested on: K562; experiment: Cell cycle arrest in human K562 cells assessed as accumulation at S phase at 10 uL after overnight incubation by propidium iodide staining-based flow cytometry; format: functional
Method in brief: (§2)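 Fixed in cold 1:1 acetone:ethanol, washed in PBS, RNAse treated (37 °C, 15 min), stained with propidium iodide 50 µg/mL; DNA content read by flow cytometry, argon laser excitation 488 nm; percentage of cells per phase versus untreated control.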

[5] = tested on: K562; experiment: Cell cycle arrest in human K562 cells assessed as accumulation at G0/G1 phase at 10 uL after overnight incubation by propidium iodide staining-based flow cytometry; format: functional; method in brief: as §2
[6] = tested on: P388; experiment: Antiproliferative activity against mouse P388 cells after 5 days by MTT assay; format: functional, cell-based; conditions: P388, 120 h; method in brief: as §1
[7] = tested on: K562; experiment: Antiproliferative activity against human K562 cells after 5 days by MTT assay; format: functional, cell-based; conditions: K562, 120 h; method in brief: as §1
[8] = tested on: A549; experiment: Antiproliferative activity against human A549 cells after 5 days by MTT assay; format: functional, cell-based; conditions: A549, 120 h; method in brief: as §1
[9] = tested on: K562; experiment: Cell cycle arrest in human K562 cells assessed as accumulation at G2/M phase at 10 uL after overnight incubation by propidium iodide staining-based flow cytometry; format: functional; method in brief: as §2
[10] = Inhibition of tubulin assembly by turbidimetry assay
[11] = tested on: K562; experiment: Cytotoxicity against human K562 cells; format: functional, cell-based
Method in brief: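 K562 cells in RPMI with 10% v/v FCS, at about 2000 cells/mL. Drug in DMSO was serially diluted twofold to give seven concentrations, plus a drug-free control. Cells were plated in triplicate and incubated 5 days at 37 °C, 5% CO2. MTT (3 mg/mL stock) was added for 3 h, formazan dissolved in DMSO, and OD read at 540 and 690 nm. IC50 was found graphically as percent of control growth.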

[12] = Displacement of [3H]colchicine from tubulin

IC50 [1]: 5.5 µM
IC50 [2]: 0.036 µM
IC50 [3]: 0.034 µM
IC50 [6]: 0.028 µM
IC50 [7]: 0.049 µM
IC50 [8]: 0.05 µM
SMILES: COc1ccc(/C=C(/C(=O)c2cc(OC)c(OC)c(OC)c2)c2ccccc2O)cc1O
Activity [4]: 18.1%
Activity [5]: 6.5%
Activity [9]: 75.4%

IC50 [1]: 2.1 µM
IC50 [2]: 0.16 µM
IC50 [3]: 0.01 µM
IC50 [6]: 0.02 µM
IC50 [7]: 0.012 µM
IC50 [8]: 0.68 µM
SMILES: COc1ccc(C(=Cc2ccc(OC)c(O)c2)C(=O)c2cc(OC)c(OC)c(OC)c2)cc1
Activity [4]: 34.6%
Activity [5]: 10.8%
Activity [9]: 54.6%

IC50 [7]: 6.3 µM
SMILES: COc1cc(C(=O)C(=Cc2ccccc2)c2ccccc2)cc(OC)c1OC

IC50 [1]: > 10 µM
IC50 [7]: 0.37 µM
SMILES: COc1ccc(/C=C(/C(=O)c2cc(OC)c(OC)c(OC)c2)c2ccccc2O)cc1

IC50 [7]: > 10 µM
SMILES: COc1ccc(C=C(C(=O)c2cc(OC)c(OC)c(OC)c2)c2ccccc2)cc1[N+](=O)[O-]

IC50 [1]: > 10 µM
IC50 [7]: 0.38 µM
SMILES: COc1ccc(/C=C(/C(=O)c2cc(OC)c(OC)c(OC)c2)c2ccccc2O)cc1O[Si](C)(C)C(C)(C)C

IC50 [7]: 0.02 µM
SMILES: COc1ccc(/C=C(/C(=O)c2cc(OC)c(OC)c(OC)c2)c2ccccc2)cc1

IC50 [1]: 7.2 µM
IC50 [2]: 0.06 µM
IC50 [3]: 0.04 µM
IC50 [6]: 0.53 µM
IC50 [7]: 0.06 µM
IC50 [8]: 0.14 µM
SMILES: COc1ccc(/C=C(/C(=O)c2cc(OC)c(OC)c(OC)c2)c2ccccc2O)cc1F
Activity [4]: 43.6%
Activity [5]: 10.6%
Activity [9]: 45.7%

IC50 [1]: 4.4 µM
IC50 [7]: 0.57 µM
SMILES: COc1ccc(C=C(C(=O)c2cc(OC)c(OC)c(OC)c2)c2ccc(C)cc2)cc1F

IC50 [7]: 4.92 µM
SMILES: COc1ccc(C(=Cc2ccccc2)C(=O)c2cc(OC)c(OC)c(OC)c2)cc1

IC50 [7]: 2.66 µM
SMILES: COc1ccc(C(=Cc2ccc(OC)c([N+](=O)[O-])c2)C(=O)c2cc(OC)c(OC)c(OC)c2)cc1

IC50 [7]: 2.43 µM
SMILES: COc1ccc(C=C(C(=O)c2cc(OC)c(OC)c(OC)c2)c2ccc(C)cc2)cc1[N+](=O)[O-]

IC50 [1]: 3.3 µM
IC50 [2]: 0.011 µM
IC50 [3]: 0.0018 µM
IC50 [10]: 0.46 µM
IC50 [6]: 0.026 µM
IC50 [7]: 0.0044 µM
IC50 [8]: 0.01 µM
SMILES: COc1ccc(/C=C(\C)C(=O)c2cc(OC)c(OC)c(OC)c2)cc1O
Activity [4]: 32.8%
Activity [5]: 10.7%
Activity [9]: 56.4%

IC50 [7]: 0.09 µM
SMILES: COc1ccc(/C=C(/C(=O)c2cc(OC)c(OC)c(OC)c2)c2ccc(OC)cc2OC)cc1

IC50 [7]: 0.79 µM
SMILES: COc1ccc(C=C(C(=O)c2cc(OC)c(OC)c(OC)c2)c2ccccc2)cc1F

IC50 [7]: 0.04 µM
SMILES: COc1ccc(/C=C(/C(=O)c2cc(OC)c(OC)c(OC)c2)c2ccc(OC)cc2)cc1

IC50 [7]: 2.97 µM
SMILES: COc1cc(C(=O)C(=Cc2ccccc2)c2ccc(C)cc2)cc(OC)c1OC

IC50 [7]: 0.5 µM
SMILES: COc1ccc(C=C(C(=O)c2cc(OC)c(OC)c(OC)c2)c2ccc(OC)cc2)cc1

IC50 [7]: 0.15 µM
SMILES: COc1ccc(/C=C(/C(=O)c2cc(OC)c(OC)c(OC)c2)c2ccc(N(C)C)cc2)cc1

SMILES: COc1ccc(/C=C\c2cc(OC)c(OC)c(OC)c2)cc1O [COMBRETASTATIN A4]
IC50 [1]: 3.7 µM
IC50 [11]: 0.0014 µM
IC50 [2]: 0.0023 µM
Activity [12]: 92%
IC50 [3]: 0.0019 µM
Activity [4]: 23.3%
Activity [5]: 14%
IC50 [6]: 0.0031 µM
IC50 [7]: 0.0032 µM
IC50 [8]: 0.0078 µM
Activity [9]: 62.7%

IC50 [1]: 4.2 µM
IC50 [7]: 0.45 µM
SMILES: COc1ccc(C(=Cc2ccc(OC)c(F)c2)C(=O)c2cc(OC)c(OC)c(OC)c2)cc1

IC50 [7]: 0.76 µM
SMILES: COc1ccc(C=C(C(=O)c2cc(OC)c(OC)c(OC)c2)c2ccc(C)cc2)cc1

SMILES: COc1cc2c(c(OC)c1OC)-c1ccc(OC)c(=O)cc1[C@@H](NC(C)=O)CC2 [COLCHICINE]
IC50 [10]: 2.6 µM

IC50 [1]: 2.6 µM
IC50 [7]: 0.032 µM
SMILES: COc1ccc(C=C(C(=O)c2cc(OC)c(OC)c(OC)c2)c2ccc(C)cc2)cc1O
